# Data taken from ChEMBL document CHEMBL2086316, “Synthesis and structure-activity relationships of pyrazolo[1,5-a]pyridine derivatives: potent and orally active antagonists of corticotropin-releasing factor 1 receptor” (J Med Chem, 2012).
# Experiments:
# [1] = tested on: Liver microsomes; assay: Intrinsic clearance in human liver microsomes after 15 mins; assay type: ADME, Microsome
# Procedure, shortened: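 Compound at 0.3 μmol/L (0.03% DMSO final) was incubated with pooled human liver microsomes (0.1 mg/mL protein) and an NADPH-generating system at 37 °C for 0 and 15 min. Reactions were quenched with acetonitrile/methanol containing internal standard. Parent depletion was measured by LC/MS/MS. Values are the mean of six measurements.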
# [2] = Clearance in CD1 (ICR) mouse at 3 mg/kg, iv; assay type: ADME, organism-based; design: dose 3 mg/kg, route intravenous; conditions: in vivo
# Procedure, shortened: (§1)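 Male fasted CD1 (ICR) mice dosed i.v. 3 mg/kg or p.o. 10 mg/kg (10 mL/kg each). Vehicle was DMSO/5% glucose with 1/250 volume 5 mol/L HCl (1:19 i.v., 1:9 p.o.). Vena cava blood was drawn at 0.083 (i.v. only), 0.25, 0.5, 1, 2, 4, 6, 8 and 24 h, n = 4 per time point. Plasma was extracted and assayed by reversed-phase HPLC with fluorescence detection. Values are the mean of four animals.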
# [3] = AUC in CD1 (ICR) mouse at 10 mg/kg, po; assay type: ADME, organism-based; design: dose 10 mg/kg, route oral; conditions: plasma; procedure, shortened: as §1
# [4] = Terminal half life in CD1 (ICR) mouse at 3 mg/kg, iv; assay type: ADME, organism-based; design: dose 3 mg/kg, route intravenous; conditions: in vivo, read-out: beta t1/2 (converted); procedure, shortened: as §1
# [5] = AUC in CD1 (ICR) mouse at 3 mg/kg, iv; assay type: ADME, organism-based; design: dose 3 mg/kg, route intravenous; conditions: plasma; procedure, shortened: as §1
# [6] = Cmax in CD1 (ICR) mouse at 10 mg/kg, po; assay type: ADME, organism-based; design: dose 10 mg/kg, route oral; conditions: in vivo; procedure, shortened: as §1
# [7] = Volume of distribution at steady state in CD1 (ICR) mouse 3 mg/kg, iv; assay type: ADME, organism-based; design: dose 3 mg/kg, route intravenous; conditions: in vivo, read-out: Vdss; procedure, shortened: as §1
# [8] = Oral bioavailability in CD1 (ICR) mouse at 10 mg/kg; assay type: ADME, organism-based; conditions: in vivo; procedure, shortened: as §1
# [9] = Tmax in CD1 (ICR) mouse 10 mg/kg, po; assay type: ADME, organism-based; design: dose 10 mg/kg, route oral; conditions: in vivo; procedure, shortened: as §1
structure (smiles),measurement,setting,value
COCc1cc(OC)c(-c2cccc3c(N(CC4CCOCC4)CC4CC4)c(C#N)nn23)c(OC)c1,CLint,[1],1100 µL/min/mg
CCc1nn2c(-c3c(C)cc(C)cc3OC)cccc2c1N(CCOC)CC1CC1,CLint,[1],1690 µL/min/mg
CCc1nn2c(-c3cc(OC)c(OC)cc3OC)cccc2c1N(CC1CCOCC1)CC1CC1,CLint,[1],600 µL/min/mg
CCOCc1cc(OC)c(-c2cccc3c(N(CC4CCOCC4)CC4CC4)c(CC)nn23)c(OC)c1,CLint,[1],520 µL/min/mg
CCCN(CC1CCOCC1)c1c(CC)nn2c(-c3c(OC)cc(COC)cc3OC)cccc12,CLint,[1],700 µL/min/mg
CCc1nn2c(-c3c(OC)cccc3OC)cccc2c1N(CC1CCOCC1)CC1CC1,CLint,[1],740 µL/min/mg
COCc1cc(OC)c(-c2cccc3c(N(CC4CCOCC4)CC4CC4)c(OC)nn23)c(OC)c1,CLint,[1],760 µL/min/mg
CCc1nn2c(-c3c(OC)cc(COC)cc3OC)cccc2c1N(CC1CCOCC1)CC1CC1,CLint,[1],300 µL/min/mg
CCc1nn2c(-c3c(C)cc(C)cc3OC)cccc2c1N(CC1CC1)CC1CC1,CLint,[1],1120 µL/min/mg
CCc1nn2c(-c3c(OC)cc(OC)cc3OC)cccc2c1N(CC1CCOCC1)CC1CC1,CLint,[1],450 µL/min/mg
COCc1cc(OC)c(-c2cccc3c(N(CC4CCOCC4)CC4CC4)c(C)nn23)c(OC)c1,CLint,[1],110 µL/min/mg
COCc1cc(OC)c(-c2cccc3c(N(CC4CCOCC4)CC4CC4)c(SC)nn23)c(OC)c1,CLint,[1],340 µL/min/mg
CCc1nn2c(-c3c(C)cc(C)cc3OC)cccc2c1N(CC1CC1)CC1CCCO1 (centres undefined),CLint,[1],1230 µL/min/mg
CCc1nn2c(-c3c(C)cc(OC)cc3OC)cccc2c1N(CC1CCOCC1)CC1CC1,CLint,[1],450 µL/min/mg
COc1cc(C)cc(OC)c1-c1cccc2c(N(CC3CCOCC3)CC3CC3)c(OC)nn12,CLint,[1],570 µL/min/mg
CCc1nn2c(-c3c(C)cc(C)cc3OC)cccc2c1N(CCCF)CC1CC1,CLint,[1],1410 µL/min/mg
CCCN(CC1CCOCC1)c1c(CC)nn2c(-c3c(OC)cc(C)cc3OC)cccc12,CLint,[1],890 µL/min/mg
CCc1nn2c(-c3c(C)cc(C)cc3OC)cccc2c1N(CC1CC1)CC1CCOC1 (centres undefined),CLint,[1],1350 µL/min/mg
CCc1nn2c(-c3c(C)cc(C)cc3OC)cccc2c1N(CC1CCOCC1)CC1CC1,CLint,[1],450 µL/min/mg
CCc1nn2c(-c3c(COC)cc(OC)cc3OC)cccc2c1N(CC1CCOCC1)CC1CC1,CLint,[1],530 µL/min/mg
CCc1nn2c(-c3c(OC)cc(C)cc3OC)cccc2c1N(CC1CCOCC1)CC1CC1,CLint,[1],440 µL/min/mg
CCc1nn2c(-c3c(OC)cc(COC)cc3OC)cccc2c1N(CC1CCOCC1)CC1CC1.Cc1ccc(S(=O)(=O)O)cc1,clearance,[2],43.3 mL/min/kg
same,AUC,[3],870 ng·h/mL
same,half-life,[4],2.2 h
same,AUC,[5],850 ng·h/mL
same,Cmax,[6],320 ng/mL
same,Vd,[7],3.74 L/kg
same,bioavailability,[8],31%
same,Tmax,[9],0.25 h
